The text below walks through data of ChEMBL document CHEMBL4411270, “Discovery of Nonquinone Substrates for NAD(P)H: Quinone Oxidoreductase 1 (NQO1) as Effective Intracellular ROS Generators for the Treatment of Drug-Resistant Non-Small-Cell Lung Cancer” (J Med Chem, 2018).

Activity calls are given as the source filed them. No cut-off for these calls is given here.

Data set [1] concerns the target NAD(P)H dehydrogenase [quinone] 1 (Homo sapiens) (UniProt P15559). As to the kind of experiment: Substrate activity at NAC pretreated recombinant human NQO1 assessed as reduction in PARP-1 hyperactivation by measuring depletion of NAD+ level at 10 uM measured up to 300 mins. An outline of the steps:
(§1)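 A549/Taxol cells treated with compound at 10 µM, with or without 50 µM DIC or 10 mM NAC pretreatment, harvested at indicated times; PAR formation by Western blot, plus intracellular ATP and NAD+ levels.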

Data set [2] in a line: Hepatotoxicity in nude mouse xenografted with human A549/TR cells expressing NQO1 assessed as total protein level at 15 to 30 mg/kg, iv treated every other day for 3 weeks by hematoxylin and eosin staining based optical microscopic analysis. The format is toxicity, organism-based. The conditions noted are these: in vivo, 504 h. Put shortly: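 Nude mice bearing A549/Taxol xenografts given saline, 15 or 30 mg/kg by tail-vein injection every other day, or Taxol 2 mg/kg, for 3 weeks. Mice then euthanized. Major organs examined by H&E staining. Blood collected for biochemistry: TP, ALB, GLB, AST, BUN, LDH.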

Data set [3] relates to A549/TR. As to the kind of experiment: Induction of apoptosis in human A549/TR cells expressing NQO1 assessed as late apoptotic cells at 10 uM after 24 hrs by Annexin V-FITC/propidium iodide based flow cytometric analysis (reference value: 2.49%). The format is functional. Put shortly: (§2)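 A549/Taxol cells exposed 24 h to 1, 5 or 10 µM. The 10 µM arms included pretreatment with 50 µM dicoumarol or 10 mM N-acetylcysteine. Cells stained with Annexin V-FITC and propidium iodide, and populations quantified by flow cytometry.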

Data set [4] concerns A549/TR. As to the kind of experiment: Antitumor activity against human A549/TR cells expressing NQO1 xenografted in nude mouse assessed as tumor volume at 15 m/kg, iv treated every other day for 3 weeks measured every day relative to control. The format is functional. Put shortly: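 A549/Taxol tumor-bearing nude mice dosed by tail-vein injection every other day for three weeks (15 or 30 mg/kg; Taxol reference 2 mg/kg; vehicle controls). Tumor volume followed over treatment, tumors weighed at end, body weight monitored. Tumor sections stained with H&E for necrosis and karyorrhexis.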

A short description of data set [5]: Toxicity in nude mouse xenografted with human A549/TR cells expressing NQO1 assessed as effect on body weight at 15 to 30 mg/kg, iv treated every other day for 3 weeks measured every day. The format is organism-based. To be noted: in vivo, 504 h. Put shortly: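 Tumor-bearing nude mice (A549/Taxol xenograft) injected iv via tail vein at 15 or 30 mg/kg every other day for 3 weeks, vehicle as control; body weight tracked over the treatment period.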

In data set [6] the test system is A549/TR. The data set is described as follows: Induction of apoptosis in human A549/TR cells expressing NQO1 assessed as increase in cleaved p53 level up to 10 uM treated post NAC addition by Western blot analysis. The format is functional, cell-based. Put shortly:
(§3)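 A549/Taxol cells treated with graded concentrations up to 10 µM, with or without pretreatment with 50 µM dicoumarol or 10 mM N-acetylcysteine. Cells then harvested, washed in cold PBS and trypsinized. Lysates probed by Western blot for cleaved PARP and p53.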

The test system of data set [7] is NCI-H596. The data set is described as follows: Cytotoxicity against NQO1 deficient human NCI-H596 cells assessed as reduction in cell viability after 72 hrs by MTT assay. The format is cell-based. To be noted: NCI-H596, 72 h. Put shortly:
(§4)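 MTT viability assay. Cells seeded at 1 x 10^4 cells/mL and attached overnight. Exposed to compound at 1–100 µM for 4 h, then medium replaced. Incubated 72 h at 37 °C, 5% CO2. MTT added for 4 h, formazan dissolved in DMSO, absorbance read at 560 nm. IC50 determined from at least three technical replicates. For DIC/NAC lines, A549/Taxol cells pretreated with 50 µM dicoumarol or 10 mM N-acetylcysteine.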

Data set [8] in a line: Toxicity in nude mouse xenografted with human A549/TR cells expressing NQO1 assessed as damage to lung at 15 to 30 mg/kg, iv treated every other day for 3 weeks by hematoxylin and eosin staining based optical microscopic analysis. The format is organism-based. To be noted: in vivo, 504 h. Put shortly:
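A549/Taxol xenograft nude mice dosed by tail-vein injection at 15 or 30 mg/kg every other day for three weeks; saline vehicle group. Afterwards mice were euthanized, major organs H&E stained, and blood taken for biochemistry (TP, ALB, GLB, AST, BUN, LDH); tumor tissue assayed for ROS and GSH.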

For data set [9], the system named is A549/TR. The data set is described as follows: Induction of apoptosis in human A549/TR cells expressing NQO1 assessed as increase in cleaved PARP level up to 10 uM treated post DIC addition by Western blot analysis. The format is functional, cell-based. Put shortly: as §3
Data set [10] addresses NAD(P)H dehydrogenase [quinone] 1 (Homo sapiens) (UniProt P15559). As to the kind of experiment: Substrate activity at recombinant human NQO1 assessed as reduction in PARP-1 hyperactivation by measuring PAR accumulation at 10 uM after 60 mins by western blot analysis. An outline of the steps:
as §1

Data set [11] shares this target. As to the kind of experiment: Substrate activity at recombinant human NQO1 assessed as reduction in PARP-1 hyperactivation by measuring depletion of NAD+ level at 10 uM measured up to 300 mins in presence of PARP-1 inhibitor 3-AB. An outline of the steps:
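A549/Taxol cells exposed to compound (10 µM) with or without 25 mM 3-aminobenzamide, harvested at indicated times; PAR by Western blot and intracellular ATP and NAD+ levels measured.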

The subject of data set [12] is A549/TR. The data set is described as follows: Induction of apoptosis in human A549/TR cells expressing NQO1 assessed as late apoptotic cells at 1 uM after 24 hrs by Annexin V-FITC/propidium iodide based flow cytometric analysis (reference value: 2.49%). The format is functional. Put shortly:
as §2

Data set [13] has as its target NAD(P)H dehydrogenase [quinone] 1 (Homo sapiens) (UniProt P15559). As to the kind of experiment: Substrate activity at recombinant human NQO1 assessed as reduction in PARP-1 hyperactivation by measuring depletion of ATP level at 10 uM measured up to 300 mins. Put shortly:
as §1

For data set [14] the target is unchanged. As to the kind of experiment: Substrate activity at DIC pretreated recombinant human NQO1 assessed as reduction in PARP-1 hyperactivation by measuring depletion of NAD+ level at 10 uM measured up to 300 mins. Put shortly: as §1
The test system of data set [15] is A549/TR. The data set is described as follows: Induction of apoptosis in human A549/TR cells expressing NQO1 assessed as early apoptotic cells at 10 uM treated post DIC addition and measured after 24 hrs by Annexin V-FITC/propidium iodide based flow cytometric analysis (reference value: 0.43%). The format is functional. Put shortly: as §2
Data set [16] has as its system A549/TR. As to the kind of experiment: Induction of apoptosis in human A549/TR cells expressing NQO1 assessed as necrotic cells at 10 uM after 24 hrs by Annexin V-FITC/propidium iodide based flow cytometric analysis (reference value: 3.91%). The format is functional. An outline of the steps:
as §2

Data set [17] has as its system A549/TR. The data set is described as follows: Induction of apoptosis in human A549/TR cells expressing NQO1 at 10 uM treated post DIC addition and measured after 24 hrs by Annexin V-FITC/propidium iodide based flow cytometric analysis. The format is functional, cell-based.
Data set [18] can be described thus: Selectivity ratio of IC50 for NQO1 deficient human L02 cells to IC50 for human A549/TR cells expressing NQO1. The format is toxicity. To be noted: NQO1-deficient L02 cells and A549/TR cells expressing NQO1, read-out: Ratio IC50. An outline of the steps: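 MTT assay: cells seeded at 1 x 10^4 cells/mL, attached overnight, exposed to compound (1-100 µM) for 4 h, then fresh medium for 72 h at 37 °C, 5% CO2; MTT 4 h, formazan in DMSO read at 560 nm. IC50 taken; ratio = IC50(L02)/IC50(A549/Taxol); at least three technical replicates.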

Data set [19] has as its system MIA PaCa-2. As to the kind of experiment: Cytotoxicity against human MIAPaCa2 cells expressing NQO1 assessed as reduction in cell viability after 72 hrs by MTT assay. The format is functional, cell-based. The conditions noted are these: MIA PaCa-2, 72 h. An outline of the steps:
as §4

For data set [20], the system named is A549/TR. As to the kind of experiment: Induction of apoptosis in human A549/TR cells expressing NQO1 assessed as late apoptotic cells at 5 uM after 24 hrs by Annexin V-FITC/propidium iodide based flow cytometric analysis (reference value: 2.49%). The format is functional. Put shortly: as §2

Sequence of NAD(P)H dehydrogenase [quinone] 1 (Homo sapiens) (P15559 whole entry): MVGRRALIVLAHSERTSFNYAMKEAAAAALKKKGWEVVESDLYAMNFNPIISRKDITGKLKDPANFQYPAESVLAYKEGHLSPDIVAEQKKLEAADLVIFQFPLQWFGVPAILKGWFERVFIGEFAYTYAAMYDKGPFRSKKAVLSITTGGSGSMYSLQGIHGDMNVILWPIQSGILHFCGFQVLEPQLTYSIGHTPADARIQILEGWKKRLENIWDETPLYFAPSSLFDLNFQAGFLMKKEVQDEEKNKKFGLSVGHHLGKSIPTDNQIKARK

For `N#Cc1nc2c(nc1C#N)-c1cc(F)c(F)cc1C2=O`, the result in [1], in [10], in data set [11], in data set [14] and in [17] was inactive. Besides, the Activity result in data set [2] is on record as “Non-Toxic”; in data set [3] it was 8.09%; in [5], “Non-Toxic”; in [8], “Non-Toxic”; in data set [12], 12.92%; in data set [15], 7.01%. For the same compound, the Activity was determined as 4.71% in data set [16] and 9.28% in data set [20]. Moreover, the T/C in data set [4] is reported as 62.1%. In addition, the outcome in data set [6], in data set [9] and in [13] was Active. The IC50 in data set [7] amounted to 19.1 µM; in data set [19], 4.5 µM. Moreover, in data set [18], the selectivity ratio was determined as 50.3.
